Assay results reported in ChEMBL document CHEMBL1152695, “Development of 3-substituted-1H-indole derivatives as NR2B/NMDA receptor antagonists” (Bioorg Med Chem, 2009).

Tests used:
[1] = system: Mus musculus; experiment: Anticonvulsant activity in ip dosed DBA/2 mouse assessed as inhibition of auditory stimulation-induced clonic seizures administered 30 mins before auditory stimulation; type: functional; settings: DBA/2, ip
Procedure, shortened: (§1)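 DBA/2 mice (8–12 g, 22–25 days old), either sex, groups of 10. Given ip in 50% DMSO/50% saline at 0.1 mL/10 g, 30 min before testing. After 60 s habituation under a dome, sound (12–16 kHz, 109 dB) applied for 60 s or until tonic extension. Latency and incidence of each seizure phase scored.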

[2] = system: Mus musculus; experiment: Anticonvulsant activity in ip dosed DBA/2 mouse assessed as inhibition of auditory stimulation-induced tonic seizures administered 30 mins before auditory stimulation; type: functional; settings: DBA/2, ip; procedure, shortened: as §1
[3] = target: Glutamate receptor ionotropic, NMDA 2B (Rattus norvegicus) (UniProt Q00960); experiment: Displacement of [3H]ifenprodil from NMDA NR2B receptor in Wistar rat cerebral cortex membrane at 10 uM; type: tissue-based
Chain of Glutamate receptor ionotropic, NMDA 2B (Rattus norvegicus) (Q00960 27-1482 limits assumed): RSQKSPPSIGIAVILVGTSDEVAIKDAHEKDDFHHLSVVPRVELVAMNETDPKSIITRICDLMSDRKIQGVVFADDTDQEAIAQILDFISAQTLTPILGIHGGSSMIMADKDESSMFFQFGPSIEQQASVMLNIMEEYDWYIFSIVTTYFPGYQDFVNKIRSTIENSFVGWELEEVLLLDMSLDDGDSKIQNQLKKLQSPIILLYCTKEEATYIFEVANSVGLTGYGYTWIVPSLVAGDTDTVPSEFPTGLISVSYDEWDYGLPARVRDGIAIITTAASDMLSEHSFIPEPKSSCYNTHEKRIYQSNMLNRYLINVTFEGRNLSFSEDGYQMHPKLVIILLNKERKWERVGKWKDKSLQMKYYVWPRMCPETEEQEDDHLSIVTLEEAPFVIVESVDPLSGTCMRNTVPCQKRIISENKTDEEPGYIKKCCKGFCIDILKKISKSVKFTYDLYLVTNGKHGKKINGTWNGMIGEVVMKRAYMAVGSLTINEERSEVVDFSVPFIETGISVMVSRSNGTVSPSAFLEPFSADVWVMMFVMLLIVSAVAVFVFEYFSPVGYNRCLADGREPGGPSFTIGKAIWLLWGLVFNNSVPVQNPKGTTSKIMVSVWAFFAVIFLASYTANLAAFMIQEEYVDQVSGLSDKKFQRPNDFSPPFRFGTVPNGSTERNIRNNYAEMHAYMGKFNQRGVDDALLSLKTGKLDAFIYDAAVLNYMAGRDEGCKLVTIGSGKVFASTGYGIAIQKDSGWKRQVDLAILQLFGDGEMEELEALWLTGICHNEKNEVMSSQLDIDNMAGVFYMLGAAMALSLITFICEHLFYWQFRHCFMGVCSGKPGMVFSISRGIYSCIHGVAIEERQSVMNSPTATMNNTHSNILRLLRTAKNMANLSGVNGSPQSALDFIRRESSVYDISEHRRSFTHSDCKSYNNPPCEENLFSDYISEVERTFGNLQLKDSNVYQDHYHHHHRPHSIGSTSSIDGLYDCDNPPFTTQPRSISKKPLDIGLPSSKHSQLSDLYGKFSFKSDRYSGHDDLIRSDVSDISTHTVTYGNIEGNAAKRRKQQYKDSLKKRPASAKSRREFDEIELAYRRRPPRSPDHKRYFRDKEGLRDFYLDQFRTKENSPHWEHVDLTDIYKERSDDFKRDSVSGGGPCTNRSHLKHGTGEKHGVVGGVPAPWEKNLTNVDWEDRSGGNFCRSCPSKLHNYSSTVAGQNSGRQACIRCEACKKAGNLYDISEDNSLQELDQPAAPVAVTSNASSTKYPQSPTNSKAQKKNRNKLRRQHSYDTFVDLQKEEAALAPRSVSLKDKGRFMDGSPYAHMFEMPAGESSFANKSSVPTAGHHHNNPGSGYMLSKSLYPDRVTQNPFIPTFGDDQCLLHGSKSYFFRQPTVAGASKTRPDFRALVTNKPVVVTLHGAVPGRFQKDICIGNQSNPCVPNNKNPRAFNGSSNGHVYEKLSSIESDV

[4] = target: Glutamate receptor ionotropic, NMDA 2B (Rattus norvegicus, UniProt Q00960); experiment: Displacement of [3H]ifenprodil from NMDA NR2B receptor in Wistar rat cerebral cortex membrane; type: tissue-based
Chain of Glutamate receptor ionotropic, NMDA 2B (Q00960 whole entry): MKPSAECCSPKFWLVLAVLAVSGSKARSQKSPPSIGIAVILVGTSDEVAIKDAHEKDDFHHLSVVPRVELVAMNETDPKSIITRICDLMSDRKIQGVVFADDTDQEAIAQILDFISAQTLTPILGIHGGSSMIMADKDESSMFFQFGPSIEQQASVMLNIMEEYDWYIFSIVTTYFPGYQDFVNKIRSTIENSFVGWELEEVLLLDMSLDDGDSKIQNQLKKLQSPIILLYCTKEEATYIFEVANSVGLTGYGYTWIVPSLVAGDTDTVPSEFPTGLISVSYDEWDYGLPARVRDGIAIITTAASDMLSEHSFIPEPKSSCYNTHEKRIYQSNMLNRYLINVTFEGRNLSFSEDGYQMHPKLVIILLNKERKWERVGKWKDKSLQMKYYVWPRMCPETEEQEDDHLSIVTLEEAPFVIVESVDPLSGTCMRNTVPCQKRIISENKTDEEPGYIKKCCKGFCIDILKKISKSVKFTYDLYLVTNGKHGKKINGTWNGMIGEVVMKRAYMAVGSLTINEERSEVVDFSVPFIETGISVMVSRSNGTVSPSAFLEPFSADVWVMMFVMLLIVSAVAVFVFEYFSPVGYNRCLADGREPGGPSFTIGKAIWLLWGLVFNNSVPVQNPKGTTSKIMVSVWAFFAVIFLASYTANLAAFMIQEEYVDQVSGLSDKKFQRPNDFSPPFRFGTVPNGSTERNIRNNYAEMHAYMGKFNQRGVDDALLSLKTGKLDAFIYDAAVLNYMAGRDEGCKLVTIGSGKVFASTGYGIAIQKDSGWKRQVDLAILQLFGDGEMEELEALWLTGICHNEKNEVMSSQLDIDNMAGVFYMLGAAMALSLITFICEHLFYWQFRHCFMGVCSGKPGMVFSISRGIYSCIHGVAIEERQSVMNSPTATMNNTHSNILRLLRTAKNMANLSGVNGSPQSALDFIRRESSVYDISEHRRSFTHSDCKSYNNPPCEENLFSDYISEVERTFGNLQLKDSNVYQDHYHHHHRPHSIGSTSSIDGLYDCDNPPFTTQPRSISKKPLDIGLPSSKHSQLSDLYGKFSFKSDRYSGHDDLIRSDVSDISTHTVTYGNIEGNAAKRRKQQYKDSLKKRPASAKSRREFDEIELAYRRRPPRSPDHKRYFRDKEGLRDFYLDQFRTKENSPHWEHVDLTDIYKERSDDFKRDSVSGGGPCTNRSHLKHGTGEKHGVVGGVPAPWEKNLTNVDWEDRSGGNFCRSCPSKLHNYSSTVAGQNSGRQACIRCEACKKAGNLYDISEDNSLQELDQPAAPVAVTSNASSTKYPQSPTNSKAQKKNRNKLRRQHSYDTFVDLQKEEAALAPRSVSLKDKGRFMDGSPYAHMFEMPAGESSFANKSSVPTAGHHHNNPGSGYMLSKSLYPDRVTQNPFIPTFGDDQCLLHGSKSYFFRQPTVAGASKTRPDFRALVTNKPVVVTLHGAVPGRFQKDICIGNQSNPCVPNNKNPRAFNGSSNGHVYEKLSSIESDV

[5] = target: Glutamate receptor ionotropic, NMDA 2B (Rattus norvegicus) (UniProt Q00960); experiment: Antagonist activity at NMDA NR2B receptor in Wistar rat CA1 pyramidal neurons assessed as reduction of NMDA-induced inward currents at 100 uM at holding potential of -60 mV by patch-clamp technique; type: functional, cell-based; design: scale not given: the % may be the effect or the level left; settings: Pyramidal neuron
Procedure, shortened: (§2)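 Rat hippocampal slices; whole-cell currents recorded from single CA1 pyramidal neurons held at -60 mV. Inward current evoked by NMDA (50 µM, 5 s) plus glycine (0.5 µM). Compound bath-perfused at 1, 10 or 100 µM for 5 min. Amplitude taken as peak minus baseline, from at least three consecutive responses in control and in compound. Sets compared by unpaired t-test; percent reduction reported as mean ± SEM.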

[6] = target: Glutamate receptor ionotropic, NMDA 2B (Rattus norvegicus) (UniProt Q00960); experiment: Antagonist activity at NMDA NR2B receptor in Wistar rat CA1 pyramidal neurons assessed as reduction of NMDA-induced inward currents at 10 uM at holding potential of -60 mV by patch-clamp technique; type: functional, cell-based; design: scale not given: the % may be the effect or the level left; settings: Pyramidal neuron; procedure, shortened: as §2
[7] = target: Glutamate receptor ionotropic, NMDA 2B (Rattus norvegicus) (UniProt Q00960); experiment: Antagonist activity at NMDA NR2B receptor in Wistar rat CA1 pyramidal neurons assessed as reduction of NMDA-induced inward currents at 1 uM at holding potential of -60 mV by patch-clamp technique; type: functional, cell-based; design: scale not given: the % may be the effect or the level left; settings: Pyramidal neuron; procedure, shortened: as §2
[8] = target: Glutamate receptor ionotropic, NMDA 2B (Rattus norvegicus) (UniProt Q00960); experiment: Antagonist activity at NMDA NR2B receptor in Wistar rat CA1 pyramidal neurons assessed as inhibition of NMDA-induced inward currents at holding potential of -60 mV by patch-clamp technique; type: functional, cell-based; settings: Pyramidal neuron; procedure, shortened: as §2

Compound | ED50 [1] | ED50 [2] | also measured
O=C(CN1CCC(Cc2ccccc2)CC1)c1c[nH]c2ncccc12 | 88.5 µmol/kg | 32.5 µmol/kg | 
O=C(C(=O)N1CCC(Cc2ccccc2)CC1)c1c[nH]c2ccc(Br)cc12 | > 100 µmol/kg | 47.9 µmol/kg | 
O=C(C(=O)N1CCC(Cc2ccccc2)CC1)c1c[nH]c2ccccc12 | 22.4 µmol/kg | 0.95 µmol/kg | Activity [3]: 36%
O=C(Cc1c[nH]c2ccccc12)N1CCC(Cc2ccccc2)CC1 | 70.3 µmol/kg | 39.2 µmol/kg | 
O=C(C(=O)N1CCC(Cc2ccccc2)CC1)c1c[nH]c2ccc(O)cc12 | > 100 µmol/kg | > 100 µmol/kg | IC50 [4]: 2660 nM; Activity [3]: 77%
O=C(CN1CCC(Cc2ccccc2)CC1)c1c[nH]c2ccc(Br)cc12 | 84.9 µmol/kg | 49.7 µmol/kg | 
COc1ccc2[nH]cc(CC(=O)N3CCC(Cc4ccccc4)CC3)c2c1 | 89 µmol/kg | 34.4 µmol/kg | 
O=C(CN1CCC(Cc2ccccc2)CC1)c1c[nH]c2ccccc12 | 22.4 µmol/kg | 8.71 µmol/kg | IC50 [4]: 769 nM; Activity [3]: 89%
O=C(Cc1c[nH]c2ccc(Br)cc12)N1CCC(Cc2ccccc2)CC1 | 27.3 µmol/kg | 5.42 µmol/kg | 
O=C(Cc1c[nH]c2ccc(O)cc12)N1CCC(Cc2ccccc2)CC1 | 45.6 µmol/kg | 13.9 µmol/kg | 
O=C(CN1CCC(Cc2ccccc2)CC1)c1c[nH]c2ccc(O)cc12 | 11.5 µmol/kg | 6.48 µmol/kg | Activity [5]: 75%; Activity [6]: 52%; Activity [7]: 23%; Activity [8]: Dose-dependent effect; IC50 [4]: 25 nM; Ki [4]: 23 nM; Activity [3]: 92%
COc1ccc2[nH]cc(C(=O)C(=O)N3CCC(Cc4ccccc4)CC3)c2c1 | > 100 µmol/kg | 78.8 µmol/kg | 
C[C@@H](CN1CCC(Cc2ccccc2)CC1)[C@@H](O)c1ccc(O)cc1 | 40 µmol/kg | 10.6 µmol/kg | 
O=C(CN1CCN(Cc2ccccc2)CC1)c1c[nH]c2ccccc12 | > 100 µmol/kg | > 100 µmol/kg | 
COc1ccc2[nH]cc(C(=O)CN3CCC(Cc4ccccc4)CC3)c2c1 | 59.9 µmol/kg | 36.5 µmol/kg | 
O=C(CCc1c[nH]c2ccccc12)N1CCC(Cc2ccccc2)CC1 | > 100 µmol/kg | 57.6 µmol/kg | 
